The record followed here is article PMC6885571 (International Journal of Nanomedicine, 2019).

For one data set, the system named is nasal mucosa. Briefly: Test for nasal toxicity of NEs. The class given is in vivo, Wistar rats. The settings on record: rats, intranasal, 14 consecutive days; mucosa on days 1, 7, 14. An outline of the steps: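 Male Wistar rats (200 g), four groups of three, dosed intranasally. Groups: saline (negative control), 1% sodium deoxycholate in 50 µL saline (positive control), or one of two nanoemulsions for 14 consecutive days. Nasal mucosa collected after sacrifice on days 1, 7 and 14, fixed 24 h in 10% buffered formalin, dehydrated in ethanol, cleared in xylene and paraffin-embedded. Sections stained with H&E and examined by light microscopy.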

Data set [1] in a line: In vitro drug release, dialysis bag in phosphate buffer pH 6.8. The class given is physicochemical. The settings on record: at 24 h; phosphate buffer pH 6.8, 37 °C. An outline of the steps:
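Dialysis bag (12–14 kDa cut-off), pre-soaked overnight in medium, held 1 mL of freshly prepared nanoemulsion (5 mg/mL drug). Bag placed in 100 mL phosphate buffer pH 6.8 at 37 °C, shaken at 50 rpm. At set times 4 mL was withdrawn and replaced with fresh medium. HupA measured by HPLC (C18, methanol–water 43:57, 308 nm), plotted as cumulative % released versus time. Drug suspension run under the same sink conditions.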

Data set [2] in a line: Pharmacokinetic study after intranasal administration. The class given is in vivo, Wistar rats. The following applies: rats. The gist of the method: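 Wistar rats (200±20 g) anaesthetised with 10% chloral hydrate received 50 µL of formulation through a PE 10 tube inserted 1 cm into the nostril. Orbital blood and tissues taken at 0.083–24 h (11 points). Plasma or tissue homogenate alkalised with 2 mol/L NaOH, extracted with 2 mL ethyl acetate, dried under nitrogen, redissolved in methanol and assayed by HPLC. Parameters calculated by software; mean±SD, n=6.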

A short description of data set [3]: Saturation solubility of HupA in oils, surfactants and co-surfactants. The settings on record: thermodynamic from solid. The class given is physicochemical. An outline of the steps:
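Excess HupA added to 0.2 mL vehicle, vortexed 10 min, then kept 24 h at 37±0.5 °C in a shaking water bath. Mixture centrifuged at 6000 rpm for 10 min and supernatant filtered (0.45 µm). 0.1 mL diluted in methanol and dissolved drug quantified by HPLC.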

The next data set deals with hCMEC/D3 cells. Put plainly: Cellular uptake and transporter/endocytosis inhibition assay. The class given is cell-based, human. The settings on record: 30 min pre-incubation with inhibitor. An outline of the steps: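 hCMEC/D3 cells grown to 90% confluence, then pre-incubated 30 min at 37 °C, 5% CO2 with one inhibitor: verapamil 10 µM, MK571 10 µM, ko143 1 µM, […], aprotinin 200 µg/mL, colchicine 2.5 µM or […]. Nanoemulsion or HupA solution added for 1 h. Cells washed with ice-cold PBS, lysed in 1% Triton X-100, dichloromethane-extracted and analysed by HPLC; mean±SD, n=3.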

In brackets after ≈: the same amount, converted by molar mass.

As to `C[C@H](CCC(=O)[O-])[C@H]1CC[C@H]2[C@@H]3CC[C@@H]4C[C@H](O)CC[C@]4(C)[C@H]3C[C@H](O)[C@]12C.[Na+]` [1% deoxycholic acid sodium solution, deoxycholic acid sodium], the “nasal mucosa toxicity (histology)” value in the data set with nasal mucosa is “extensive damage to the nasal mucosa”.

As for `C/C=C1\[C@H]2C=C(C)C[C@]1(N)c1ccc(=O)[nH]c1C2` [HupA Solution], in data set [1], the drug released is reported as 63%. In addition, in data set [2] (brain), the “AUC(0-t)” value was 21.507 ng·h/mL, the “AUC(0-∞)” value turned out to be 23.765 ng·h/mL, the Cmax stood at 13.29 ng/mL and the “MRT(0-t)” value was 1.255 h. Besides, in data set [2] (brain), the “MRT(0-∞)” value is on record as 1.674 h, the T1/2 worked out at 1.173 h and the Tmax is on record as 0.25 h. Further, in data set [2] (plasma), the “AUC(0-t)” value was 51.188 ng·h/mL, the “AUC(0-∞)” value was 51.378 ng·h/mL, the Cmax worked out at 56.95 ng/mL and the “MRT(0-t)” value was found to be 1.153 h. In data set [2] (plasma), the “MRT(0-∞)” value was 1.439 h, the T1/2 came to 0.769 h and the Tmax is reported as 0.25 h.

Regarding `C/C=C1\[C@H]2C=C(C)C[C@]1(N)c1ccc(=O)[nH]c1C2` [HupA, Huperzine A], the solubility at 24 h in data set [3] (Capryol90, 37 °C, oil or lipid) turned out to be 38.33 ± 0.15 mg/mL (≈ 158 mM); in data set [3] (Cremophor EL, 37 °C), 34.7 ± 0.09 mg/mL (≈ 143 mM); in data set [3] (Grape seed oil, 37 °C, oil or lipid), 1.96 ± 0.01 mg/mL (≈ 8.09 mM); in data set [3] (L.A.S, 37 °C), 34.96 ± 0.13 mg/mL (≈ 144 mM); in data set [3] (LABRAFIL M 1944 CS, 37 °C, oil or lipid), 19.7 ± 0.24 mg/mL (≈ 81.3 mM); in data set [3] (Labrasol, 37 °C), 102.2 ± 0.65 mg/mL (≈ 422 mM). The solubility at 24 h in data set [3] (PEG400, 37 °C, organic solvent or mixture) was 98.41 ± 0.35 mg/mL (≈ 406 mM); in data set [3] (Plurol Oleique CC 497, 37 °C), 15.5 ± 0.31 mg/mL (≈ 64 mM); in data set [3] (Propanediol, 37 °C, organic solvent or mixture), 65.3 ± 0.91 mg/mL (≈ 270 mM); in data set [3] (Soybean oil, 37 °C, oil or lipid) it was 2.73 ± 0.07 mg/mL (≈ 11.3 mM); in data set [3] (Span 80, 37 °C), 13.35 ± 0.12 mg/mL (≈ 55.1 mM); in data set [3] (Tween 80, 37 °C), 21 ± 0.45 mg/mL (≈ 86.8 mM). In data set [3] (isopropyl myristate (IPM), 37 °C, oil or lipid), this compound had a solubility at 24 h of 2.43 ± 0.01 mg/mL (≈ 10 mM).

Take Aprotinin: the “effect of inhibitor on transport of HupA-NE across the cells” value in the data set with hCMEC/D3 cells (then HupA-NE 1 h) was “restricted transport”. The “effect of inhibitor on Lf-HupA-NE transport” value in the data set on hCMEC/D3 cells (then Lf-HupA-NE 1 h) is “mildly reduced”.
